# UHRF1 MBD2 ctr: blocks human UHRF1 binding to methylated DNA. Q96T88. UHRF1 binding to methylated oligo, TR-FRET. inhibition, % at 4.4 µM. hit rate 0.75% among 370,000; in the data active = inhibition above about 21%;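 also: UHRF1 SRA domain binding a hemimethylated CpG hairpin DNA probe; 0% = median of test compound wells and 100% = reference inhibitor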
# MBD2 DNA inh: blocks human MBD2 binding to methylated DNA. Q9UBB5. TR-FRET, MBD2 binding to methylated oligonucleotide. inhibition, % at 4.4 µM. hit rate 0.31% among 370,000. AID 686964; in the data active = inhibition above about 13%
# ABHD5-PLIN5 inh: blocks binding of human ABHD5 to perilipin-5; Split G. princeps luciferase complementation, luminescence, 4 h; hit rate 0.78% among 360,000; Q00G26+Q8WTS1; inhibition, % at 4 µM;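 active = inhibition above the mean inhibition across every tested compound plus 3 SD, cut at about 22% in these data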;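 also: 0% = DMSO only wells and the 100% control is not disclosed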
# Arr AP2 block: blocks beta-arrestin peptide binding to AP2 adaptin | FITC-arrestin peptide / GST-AP2 beads, flow cytometry; AP2 beta2 appendage carries R879A mutation | inhibition, % at 10 µM | hit rate 0.31% among 340,000;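 active = inhibition above a set limit, near 3 SD of compounds lacking own fluorescence, cut at about 54% in these data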;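 also: plate controls were DMSO wells for no effect and 5 µM unlabelled arrestin peptide for full effect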
#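 System: GST-AP2 R879A glutathione beads; medium: PBS, Tween 20 0.05%, BSA 0.1%; reagent: fluorescein-tagged arrestin peptide at 50 nM final; schedule: pre-incubation 12 min, peptide binding 1 h, room temperature; detection: flow cytometry, FL1 (488/535 nm); read-out: inhibition as reduced fluorescein signal on beads, percent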
# Rin1-Abl PPI inh: blocks binding of human Rin1 to Abl; P00519+Q13671; TR-FRET Rin1/Abl binding, biochemical; inhibition, % at 7.35 µM; hit rate 0.4% among 360,000; in the data active = inhibition above about 5%, passing the limit was not always enough
# B2AR ag: human beta-2 adrenergic receptor agonism by FAP; Am2.2-beta2AR cells, FAP receptor internalization, flow cytometry; response, % (concentration not given with the values); hit rate 0.43% among 340,000; AID 504454; P07550;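 active = response above a set limit, near 3 SD of response in nonfluorescent compounds, cut at about 42% in these data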
# Target sequence (P07550 whole entry, looked up): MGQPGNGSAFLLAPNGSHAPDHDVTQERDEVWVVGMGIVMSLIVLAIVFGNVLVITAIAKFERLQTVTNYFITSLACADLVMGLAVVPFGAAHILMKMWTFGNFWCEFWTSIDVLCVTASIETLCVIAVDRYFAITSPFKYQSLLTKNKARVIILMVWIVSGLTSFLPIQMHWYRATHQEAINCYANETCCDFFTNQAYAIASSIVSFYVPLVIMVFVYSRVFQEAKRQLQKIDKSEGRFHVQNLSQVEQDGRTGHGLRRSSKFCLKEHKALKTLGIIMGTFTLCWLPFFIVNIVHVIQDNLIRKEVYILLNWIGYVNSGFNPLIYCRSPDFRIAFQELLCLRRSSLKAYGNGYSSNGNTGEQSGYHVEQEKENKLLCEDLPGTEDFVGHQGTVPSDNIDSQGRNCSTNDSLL
# ABHD5 PLIN5 conf: ABHD5-PLIN5 interaction inhibition, confirmed; shares compounds with ABHD5-PLIN5 inh; biochemical ABHD5-PLIN5 interaction, luminescence; inhibition, % at 4 µM; hit rate 67% among 2,200; in the data active = inhibition above about 23%;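 also: 0% = DMSO vehicle wells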
# HNF4 counter: active in HNF4 split-luciferase counter-screen for ABHD5-PLIN5 inhibitors. hit rate 77% among 2,200. shares compounds with ABHD5-PLIN5 inh. HNF4 dimerization, luminescence, biochemical. inhibition, % at 4 µM. AID 651674;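 active = mean inhibition across replicate wells exceeding the computed hit threshold, cut at about 13% in these data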;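 also: light from luciferase halves that rejoin when HNF4 fusion proteins dimerize; 0% = DMSO only wells and the 100% control is not given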
# * marks the source's active call; other numbers are inactive results; nt = no result shown. Only some compounds are listed: those with a hit (about 2.5% of all), similar ones and a draw of the others.
SMILES,UHRF1 MBD2 ctr,MBD2 DNA inh,ABHD5-PLIN5 inh,Arr AP2 block,Rin1-Abl PPI inh,B2AR ag,ABHD5 PLIN5 conf,HNF4 counter
COc1cccc(N2C(=O)CC(=O)NC2=O)c1,-3,-1,27*,3,-3,2,8,32*
Nc1ncn[nH]1,1,-3,-1,22,3,0,nt,nt
O=C(Nc1ccc(F)cc1)N1Cc2ccccc2-n2nncc2C1,0,-3,-12,nt,-3,nt,nt,nt
CCN1C(=O)NC(=O)/C(=C\c2cn(CC(=O)N3CCCCC3)c3ccccc23)C1=O,-7,-4,26*,-42,1,31,20,20*
CC(C)C1C(C#N)=C(N)Oc2c1c(=O)oc1ccccc21 (stereo not given),3,3,3,nt,-4,nt,nt,nt
NC(=S)/N=C/c1c(O)[nH]c(=O)[nH]c1=O,-7,-1,5,9,-2,-1,nt,nt
O=C1CC(=O)N(c2ccc(Cl)cc2)C(=O)N1,0,-7,9,-6,1,3,nt,nt
CCN1C(=O)NC(=O)/C(=C\c2cn(CC(=O)N3CCCC3)c3ccccc23)C1=O,-3,1,25*,-3,-2,6,24*,26*
C=CCNC(=S)/N=C/c1c(O)[nH]c(=O)[nH]c1=O,1,-1,28*,1,0,-5,1,6
Clc1ccc2c(c1)C(c1ccccc1Cl)=NCc1nnc(N3CCN(CCSc4ccccc4)CC3)n1-2,0,2,26*,-5,-1,7,21,9
CC1=C(O)C(=O)C=C2C1=CC=C1C2(C)CCC2(C)C3CC(C)(C(=O)O)CCC3(C)CCC12C (stereo not given),2,-2,95*,4,7,105*,102*,106*
CCCCCN1C(=O)c2cc(OC)ccc2[C@@]2(C(=O)OCC)Cc3cc(Cl)ccc3[C@@H]12,-6,4,39*,nt,nt,nt,27*,30*
Clc1ccc2c(c1)C(c1ccccc1Cl)=NCc1nnc(N3CCN(CCOc4ccccc4)CC3)n1-2,2,2,15,-11,-4,-14,nt,nt
O=C(C=Cc1ccccc1)Nc1ccccc1,1,-1,6,31,2,4,nt,nt
COc1ccccc1N1C(=O)CC(=O)NC1=O,-2,0,27*,3,2,4,6,36*
O=C(CSC1c2ccccc2-c2ccccc21)N/N=C/c1ccccc1O,-6,1,-3,27,-5,-14,nt,nt
COc1ccc(OC)c(NC(=O)N2C[C@H]3C[C@@H](C2)c2cccc(=O)n2C3)c1,2,1,1,37,0,2,nt,nt
CN1C2CCC1/C(=C/c1ccccn1)C(=O)/C2=C\c1ccccn1,-2,-1,98*,32,2,32,104*,109*
OC1(c2cccnc2)CC2CCC(C1)N2Cc1nnnn1Cc1ccccc1 (stereo not given),-2,-4,-3,3,-4,14,nt,nt
COc1ccc(-n2c(O)c(/C=C3\C=Nc4ccc(Br)cc43)c(=O)[nH]c2=O)cc1,-2,-9,36*,-6,-3,35,36*,29*
CC1CCCCN1C(=O)Cn1cc(C=C2C(=O)N(C)C(=O)N(C)C2=O)c2ccccc21 (stereo not given),-1,-6,6,-7,0,7,nt,nt
CCCCCCN=Cc1c(O)n(C)c(=O)n(C)c1=O,0,-5,5,22,-1,-8,nt,nt
COc1cc(C[C@@H](C)N)c(OC)cc1I,1,0,8,-3,-1,8,nt,nt
COc1c(/C=C2/C(=O)NC(=O)N(C)C2=O)c(CCN(C)C(=O)c2ccccc2)cc2c1OCO2,-6,0,20,2,-3,17,nt,nt
O=C(CF)N(O)c1ccc(C=Cc2ccccc2)cc1,2,4,37*,4,-1,1,46*,-4
SMILES,UHRF1 MBD2 ctr,MBD2 DNA inh,ABHD5-PLIN5 inh,Arr AP2 block,Rin1-Abl PPI inh,B2AR ag,ABHD5 PLIN5 conf,HNF4 counter
Cc1ccccc1-n1c(/C=C/c2ccccn2)nc2ccccc2c1=O,4,-2,13,23,0,7,nt,nt
C=C1C(=O)OC2CC3(C)OC3CCC(C)=CC(OC(C)=O)C12 (stereo not given),0,-2,33*,-7,2,-47,45*,70*
CNC(=S)N(C)CCc1cc2c(c(OC)c1/C=C1/C(=O)NC(=O)N(C)C1=O)OCO2,-1,0,35*,-12,-3,3,9,18*
O=C1NCN(c2ccccc2)C12CCN(C(c1ccccc1)c1nnnn1C1CCCC1)CC2 (stereo not given),0,3,7,nt,6,nt,nt,nt
S=C(NC1CCCCC1)N1CCC(c2cnc[nH]2)CC1,1,-1,0,3,-2,-2,nt,nt
Clc1cccc(N2Cc3cc(-c4ccccc4)ccc3-n3nncc3C2)c1,10,9,72*,nt,1,nt,47*,27*
CN1[C@@H]2CC[C@H]1CC(OC1c3ccccc3CCc3ccccc31)C2 (stereo not given in full),2,-4,32*,29,3,26,77*,35*
CSc1nc(N)c(N=Nc2ccc([As](=O)(O)O)cc2)c(=O)[nH]1,0,3,66*,4,3,-2,68*,52*
O=C1NC(=O)N(c2ccccc2F)C(=O)/C1=C/c1cn(CC(=O)N2CCOCC2)c2ccccc12,0,3,nt,nt,nt,nt,nt,nt
CCOC(=O)[C@]12Cc3cc4ccccc4cc3[C@H]1N(Cc1ccccc1)C(=O)c1cc(OC)ccc12,0,-2,23*,nt,nt,nt,11,16*
CCNC(=S)N(C)CCc1cc2c(c(OC)c1C=C1C(=O)N(C)C(=O)N(C)C1=O)OCO2,-2,-3,29*,-2,1,-12,10,18*
CCOC(=O)[C@]12Cc3cc(Cl)ccc3[C@H]1N(C(C)C)C(=O)c1ccccc12,-3,-4,33*,nt,nt,nt,25*,29*
CCN1C[C@@]2(COC)C3[C@@H](OC)[C@H]4[C@@H]1[C@@]3(C1C[C@H]3[C@H](OC(=O)c5ccccc5)C1[C@]4(OC(C)=O)C[C@H]3OC)[C@@H](OC)C[C@H]2O (stereo not given in full),nt,nt,4,nt,2,nt,nt,nt
CCOC(=O)[C@]12Cc3cc(Cl)ccc3[C@H]1N(CC(=O)OC)C(=O)c1ccccc12,nt,nt,38*,nt,nt,nt,32*,34*
CCOc1cccc(N2C(=O)CC(=O)NC2=O)c1,16,4,17,-1,2,9,nt,nt
CCc1ccc(N2C(=O)CC(=O)NC2=O)cc1,-4,1,24*,43,3,0,8,16*
